{"source": "paper PMC7825188", "about": "(CPT: Pharmacometrics & Systems Pharmacology, 2020)", "key": {"[1]": {"experiment": "Study MBCT103: safety and tolerability", "assay_type": "in vivo, human", "how_it_was_run": "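AEs and SAEs were recorded from check-in on day −1 until a follow-up call 14 days after the last acumapimod dose. TEAEs were AEs that were new after treatment or worsened in intensity or frequency. Intensity was graded mild, moderate or severe. The safety set comprised all subjects receiving ≥1 acumapimod dose.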"}, "[2]": {"experiment": "Study MBCT102: safety and tolerability", "assay_type": "in vivo, human", "how_it_was_run": "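AEs and SAEs were recorded from check-in on day −1 until the post-study physical examination (day 15). TEAEs were AEs that were new after treatment or worsened in intensity or frequency. Intensity was graded mild, moderate or severe.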"}, "[3]": {"assay_type": "in vivo, human", "details": "MBCT103", "how_it_was_run": "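Healthy men received period 1 as in the azithromycin study (single 14 mg oral dose). In period 2, itraconazole oral solution 200 mg was given once daily on days 1–14, with a single acumapimod dose on day 7, 2 h post-itraconazole. Washout was ≥16 days. Plasma was sampled predose to 192 h and assayed by LC-MS/MS. Noncompartmental Cmax and AUCs were ln-transformed and analysed by ANOVA, giving GMR with 90% CI.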"}, "[4]": {"assay_type": "in vivo, human", "details": "MBCT102", "how_it_was_run": "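Healthy men (18–65 y, BMI 18–30, nonsmokers) completed two periods ≥14 days apart. Period 1 was a single oral 14 mg dose (2 × 7 mg capsules). In period 2, azithromycin 500 mg was given daily on days −1 to 2, with acumapimod on day 1. Plasma (K2EDTA) was sampled predose to 168 h, plus 336 h in period 2, and assayed by LC-MS/MS (1.0–1,000 ng/mL). Noncompartmental Cmax and AUCs were ln-transformed and analysed by ANOVA, giving GMR with 90% CI.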"}, "[5]": {"target": "P‐glycoprotein (P‐gp) (Homo sapiens, UniProt P08183)", "sequence (P08183 whole entry)": "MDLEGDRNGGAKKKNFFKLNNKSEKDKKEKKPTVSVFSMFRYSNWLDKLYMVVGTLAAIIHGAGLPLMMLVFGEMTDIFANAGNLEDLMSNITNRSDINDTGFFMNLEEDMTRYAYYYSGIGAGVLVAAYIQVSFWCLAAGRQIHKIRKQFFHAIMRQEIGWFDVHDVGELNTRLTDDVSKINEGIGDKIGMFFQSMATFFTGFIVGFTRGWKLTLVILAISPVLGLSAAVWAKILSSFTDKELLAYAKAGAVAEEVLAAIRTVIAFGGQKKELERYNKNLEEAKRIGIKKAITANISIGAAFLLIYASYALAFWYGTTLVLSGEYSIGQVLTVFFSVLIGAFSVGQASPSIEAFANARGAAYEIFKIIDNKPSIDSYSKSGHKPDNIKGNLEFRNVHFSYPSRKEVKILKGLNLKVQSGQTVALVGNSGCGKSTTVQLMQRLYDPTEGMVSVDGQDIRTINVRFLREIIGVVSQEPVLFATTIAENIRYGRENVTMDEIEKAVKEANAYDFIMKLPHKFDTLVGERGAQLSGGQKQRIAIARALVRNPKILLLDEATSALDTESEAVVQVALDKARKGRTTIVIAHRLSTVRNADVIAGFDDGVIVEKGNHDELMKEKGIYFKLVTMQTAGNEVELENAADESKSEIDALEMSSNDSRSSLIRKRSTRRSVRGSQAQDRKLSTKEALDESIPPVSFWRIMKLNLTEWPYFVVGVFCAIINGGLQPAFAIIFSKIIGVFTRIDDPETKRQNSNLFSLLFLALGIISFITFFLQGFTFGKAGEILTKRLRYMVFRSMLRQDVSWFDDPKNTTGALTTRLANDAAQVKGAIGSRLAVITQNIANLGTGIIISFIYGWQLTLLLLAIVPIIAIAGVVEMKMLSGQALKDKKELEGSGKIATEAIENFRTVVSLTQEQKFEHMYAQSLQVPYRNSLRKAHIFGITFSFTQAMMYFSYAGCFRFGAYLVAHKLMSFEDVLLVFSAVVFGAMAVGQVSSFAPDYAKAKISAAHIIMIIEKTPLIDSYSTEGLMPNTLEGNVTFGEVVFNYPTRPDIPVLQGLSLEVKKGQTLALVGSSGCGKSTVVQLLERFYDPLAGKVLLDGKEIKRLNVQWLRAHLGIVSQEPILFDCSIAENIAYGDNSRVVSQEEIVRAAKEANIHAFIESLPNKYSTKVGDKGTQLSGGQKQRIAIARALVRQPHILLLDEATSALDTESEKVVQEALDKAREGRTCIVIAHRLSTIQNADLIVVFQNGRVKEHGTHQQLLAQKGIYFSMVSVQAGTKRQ", "experiment": "P-gp substrate status of acumapimod", "assay_type": "in vitro ADME"}, "[6]": {"experiment": "Human mass balance study", "assay_type": "in vivo", "details": "assigned to biliary clearance (Model 1) or unabsorbed drug (Model 2)"}, "[7]": {"target": "CYP3A4 (Homo sapiens, UniProt P08684)", "sequence (P08684 whole entry)": "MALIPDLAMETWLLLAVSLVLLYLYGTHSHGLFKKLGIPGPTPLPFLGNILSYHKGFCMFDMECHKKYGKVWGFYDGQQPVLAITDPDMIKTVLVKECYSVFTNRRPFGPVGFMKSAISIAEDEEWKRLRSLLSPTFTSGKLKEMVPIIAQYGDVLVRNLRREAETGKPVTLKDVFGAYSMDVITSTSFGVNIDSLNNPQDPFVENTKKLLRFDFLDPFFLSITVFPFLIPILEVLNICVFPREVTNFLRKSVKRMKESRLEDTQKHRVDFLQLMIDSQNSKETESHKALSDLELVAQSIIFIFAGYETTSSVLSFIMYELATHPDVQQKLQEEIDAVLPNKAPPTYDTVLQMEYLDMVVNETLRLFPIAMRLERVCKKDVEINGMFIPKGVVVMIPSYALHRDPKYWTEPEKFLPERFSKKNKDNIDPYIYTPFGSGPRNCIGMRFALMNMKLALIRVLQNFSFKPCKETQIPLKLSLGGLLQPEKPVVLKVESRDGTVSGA", "experiment": "In vitro CYP phenotyping of acumapimod", "assay_type": "in vitro ADME", "details": "both models; based on in vitro phenotyping data"}, "[8]": {"details": "acumapimod + itraconazole vs. acumapimod alone"}, "[9]": {"details": "itraconazole, upper 90% CI of GMR"}, "[10]": {"details": "with itraconazole relative to acumapimod alone"}, "[11]": {"details": "acumapimod + azithromycin relative to acumapimod alone"}, "[12]": {"details": "azithromycin, upper 90% CI of GMR"}, "[13]": {"details": "with azithromycin vs. acumapimod alone"}}, "note": "Like-named read-outs stand apart in the source and are kept apart here.", "data": [{"compound": "Cc1ccc(C(=O)NC2CC2)cc1-n1ncc(C(=O)c2cccc(C#N)c2)c1N", "note": "[acumapimod]", "values": [{"measurement": "deaths, SAEs, severe TEAEs", "setting": "[1]", "value": "No deaths, SAEs, or severe TEAEs were reported"}, {"measurement": "treatment-related TEAEs", "setting": "[1]", "value": "No TEAEs were judged to be treatment related"}, {"measurement": "vital signs, electrocardiogram, laboratory parameters", "setting": "[1]", "value": "No safety concerns were raised"}, {"measurement": "subjects reporting TEAEs", "setting": "[1]; 6 of 16 subjects, both periods", "value": 37.5, "unit": "%"}, {"measurement": "number of TEAEs, overall", "setting": "[1]; 16 subjects, both periods", "value": 10}, {"measurement": "number of TEAEs", "setting": "[1]; acumapimod and itraconazole (period 2)", "value": 8}, {"measurement": "liver function tests and central nervous system AEs", "setting": "[1]; co‐administration of acumapimod and itraconazole", "value": "no clinically meaningful changes"}, {"measurement": "SAEs or deaths", "setting": "[2]", "value": "No SAEs or deaths were reported"}, {"measurement": "safety laboratory, vital signs, electrocardiogram, physical examination", "setting": "[2]", "value": "No clinically relevant findings"}, {"measurement": "subjects reporting TEAEs", "setting": "[2]; 8 of 16 subjects, both periods", "value": 50, "unit": "%"}, {"measurement": "number of TEAEs, overall", "setting": "[2]; 16 subjects, both periods", "value": "Fifteen"}, {"measurement": "number of TEAEs", "setting": "[2]; acumapimod alone (period 1)", "value": 7}, {"measurement": "number of TEAEs", "setting": "[2]; acumapimod with azithromycin (period 2)", "value": 8}, {"measurement": "intensity of TEAEs", "setting": "[2]; all TEAEs", "value": "mild or moderate"}, {"measurement": "TEAE considered likely related to acumapimod", "setting": "[2]; one TEAE, first exposure (acumapimod alone)", "value": "acneiform rash"}, {"measurement": "AUC0–t ratio (adjusted GMR)", "setting": "[3]; [8]", "value": 110.09, "unit": "%"}, {"measurement": "AUC0–∞ ratio (adjusted GMR)", "setting": "[3]; [8]", "value": 110.22, "unit": "%"}, {"measurement": "Cmax ratio (adjusted GMR)", "setting": "[3]; [8]", "value": 99.44, "unit": "%"}, {"measurement": "upper limit of interaction, AUC0–t", "setting": "[3]; [9]", "value": 120, "unit": "%"}, {"measurement": "upper limit of interaction, AUC0–∞", "setting": "[3]; [9]", "value": 120, "unit": "%"}, {"measurement": "upper limit of interaction, Cmax", "setting": "[3]; [9]", "value": 109, "unit": "%"}, {"measurement": "change in Cmax", "setting": "[3]; [10]", "value": "no change"}, {"measurement": "increase of geometric mean AUC0–t", "setting": "[3]; [10]", "value": 10, "unit": "%"}, {"measurement": "increase of geometric mean AUC0–∞", "setting": "[3]; [10]", "value": 10, "unit": "%"}, {"measurement": "AUC0–t ratio (adjusted GMR)", "setting": "[4]; [11]", "value": 105.65, "unit": "%"}, {"measurement": "AUC0–∞ ratio (adjusted GMR)", "setting": "[4]; [11]", "value": 104.32, "unit": "%"}, {"measurement": "Cmax ratio (adjusted GMR)", "setting": "[4]; [11]", "value": 106.34, "unit": "%"}, {"measurement": "upper limit of the interaction, AUC0–t", "setting": "[4]; [12]", "value": 112, "unit": "%"}, {"measurement": "upper limit of the interaction, AUC0–∞", "setting": "[4]; [12]", "value": 110, "unit": "%"}, {"measurement": "upper limit of the interaction, Cmax", "setting": "[4]; [12]", "value": 115, "unit": "%"}, {"measurement": "increase of geometric mean AUC0–∞", "setting": "[4]; [13]", "value": 4.3, "unit": "%"}, {"measurement": "increase of geometric mean Cmax", "setting": "[4]; [13]", "value": 6.3, "unit": "%"}, {"measurement": "P-gp substrate status", "setting": "[5]", "value": "substrate of P‐glycoprotein (P‐gp)"}, {"measurement": "dose recovered in the feces", "setting": "[6]", "value": 33.9, "unit": "%"}, {"measurement": "share of CYP‐mediated metabolism assigned to CYP3A4", "setting": "[7]", "value": 97.8, "unit": "%"}]}]}
